Laboratory results taken from ChEMBL document CHEMBL1142275, “Searching for new NO-donor aspirin-like molecules: a new class of nitrooxy-acyl derivatives of salicylic acid” (J Med Chem, 2008).
The source made the active and inactive calls. The rule behind the calls is not given here.

Tests used:
[1] = test system: Plasma; test: Inhibition of collagen-induced platelet aggregation in human plasma in presence of 1H-[1,2,4]oxadiazolo[4,3-a]quinoxalin-1-one; assay type: functional, cell-free
Summary of the method: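 Human PRP prepared by centrifuging citrated blood at 200 g for 20 min. Compounds (vehicle 0.5% DMSO) preincubated 10 min before collagen at 0.8-1.5 μg/mL (submaximal). Light-transmission aggregometry, stirring 1000 rpm, 37 °C, 10 min. sGC inhibitor ODQ at 50 μM. Inhibition relative to control; IC50 by non-linear regression, otherwise % inhibition at 300 μM; ≥5 experiments.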

[2] = Stability in human serum assessed as half life; assay type: ADME, cell-free
Summary of the method: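 Compound from 10 mM acetonitrile stock added to human serum at 37 °C (final 250 μM), incubated at 37 ± 0.5 °C. Aliquots deproteinised with acetonitrile containing 0.1% TFA, sonicated, vortexed, centrifuged 10 min at 2150 g, filtered, then RP-HPLC for parent compound and salicylic acid. First-order hydrolysis; t1/2 in h ± SD.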

[3] = test system: Aorta; test: Vasodilation activity in Wistar rat aorta assessed as relaxation of phenylephrine-induced smooth muscle contraction
[4] = Dissociation constant, pKa of the compound; assay type: physicochemical
[5] = Lipophilicity, log P of the compound; assay type: physicochemical; details: octanol/water
[6] = Chemical stability in aqueous buffer at pH 1 after 3 hrs; assay type: physicochemical; details: read-out: Stability
Summary of the method: (§1)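 10 mM acetonitrile stock added to 0.1 M HCl (pH 1) or 50 mM phosphate buffer pH 7.4 preheated to 37 °C; final compound 250 μM. Held at 37 ± 0.5 °C, aliquots taken at intervals and analysed by RP-HPLC. Value is % compound remaining unchanged at 3 h.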

[7] = Chemical stability in aqueous buffer at pH 7.4 after 3 hrs; assay type: physicochemical; details: read-out: Stability; summary of the method: as §1
[8] = test system: Plasma; test: Inhibition of collagen-induced platelet aggregation in human plasma in presence of 1H-[1,2,4]oxadiazolo[4,3-a]quinoxalin-1-one
[9] = test system: Plasma; test: Inhibition of collagen-induced platelet aggregation in human plasma at 300 uM relative to control
[10] = test system: Rattus norvegicus; test: Toxicity in Wistar rat assessed as lesion index at 120 mg/kg, intragastrically after 3 hrs; assay type: organism-based; set-up: dose 120 mg/kg, route intragastric; details: in vivo, po
Summary of the method: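 Male Wistar rats, 180-200 g, fasted 24 h with water available. […] Killed after 3 h; stomachs opened along the lesser curvature and glandular mucosa examined under stereomicroscope. Each haemorrhagic lesion rated by greatest length (<1 mm = 1; 1-2 mm = 2; >2 mm = length), then summed as lesion index; mean ± SEM.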

[11] = test system: Rattus norvegicus; test: Antiinflammatory activity against carrageenan-induced paw edema in Wistar rat at 120 mg/kg, intragastrically after 3 hrs; assay type: functional; details: route intragastric
Summary of the method: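 Conscious rats, edema raised by intraplantar 0.1 ml of 1% carrageenan (in 1% CMC) into right hindpaw. […] Paw volume by water plethysmometer before and 3 h after carrageenan. Inhibition expressed relative to vehicle edema taken as 100. Groups of 6-8 animals; mean ± SEM.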

| SMILES | Activity [1] | half-life [2] [h] | EC50 [3] [µM] | pKa [4] | logP [5] | remaining at 3 h [6] [%] | remaining at 3 h [7] [%] | IC50 [8] [µM] | inhibition at 300 µM [9] [%] | Activity [10] [%] | Activity [11] [%] |
| --- | --- | --- | --- | --- | --- | --- | --- | --- | --- | --- | --- |
| O=C(CCCCCCO[N+](=O)[O-])Oc1ccccc1C(=O)O | inactive | 1.19 | 8.1 | 3.69 | 1.6 | > 97 | > 95 | – | – | – | – |
| O=C(CCCCO[N+](=O)[O-])Oc1ccccc1C(=O)O | – | 0.76 | 21 | 3.69 | 1.6 | > 97 | > 95 | 91 | – | – | – |
| O=C(CCCCCO[N+](=O)[O-])Oc1ccccc1C(=O)O | – | 2.03 | 14 | 3.69 | 1.6 | > 97 | > 95 | – | 27 | – | – |
| CC(=O)Oc1ccccc1C(=O)O [ASPIRIN] | – | 1.06 | – | – | 1.14 | > 90 | > 90 | – | – | 53.5 | 47 |
| O=C(CC(CO[N+](=O)[O-])O[N+](=O)[O-])Oc1ccccc1C(=O)O (stereo not given) | – | 0.28 | 9.2 | 3.69 | 1.6 | > 85 | 20 | 119 | – | – | – |
| O=C(CCO[N+](=O)[O-])Oc1ccccc1C(=O)O | – | 0.26 | 37 | 3.69 | 1.6 | > 90 | 55 | 186 | – | – | – |
| O=C(CCCC(CO[N+](=O)[O-])O[N+](=O)[O-])Oc1ccccc1C(=O)O (stereo not given) | – | 4.87 | 5.8 | 3.69 | 1.6 | > 85 | > 95 | – | 6.7 | – | – |
| O=C(O)c1ccccc1O [SALICYLIC ACID] | – | – | – | – | – | 85 | > 90 | – | – | – | – |
| CC(C)(CO[N+](=O)[O-])C(=O)Oc1ccccc1C(=O)O | – | 9.03 | 6.2 | 3.69 | 1.6 | > 97 | > 95 | – | 26 | – | – |
| O=C(CCCO[N+](=O)[O-])Oc1ccccc1C(=O)O | – | 0.47 | 23 | 3.69 | 1.6 | > 97 | > 95 | 24 | – | – | – |
| O=C(CCC(CO[N+](=O)[O-])O[N+](=O)[O-])Oc1ccccc1C(=O)O (stereo not given) | – | 4.09 | 8.2 | 3.69 | 1.6 | > 85 | > 95 | – | 15 | – | – |
| CC(C)(CCC(CO[N+](=O)[O-])O[N+](=O)[O-])C(=O)Oc1ccccc1C(=O)O (stereo not given) | inactive | 15.2 | 5.3 | 3.69 | 1.6 | > 97 | > 95 | – | – | – | – |
| O=C(CCCCC(CO[N+](=O)[O-])O[N+](=O)[O-])Oc1ccccc1C(=O)O (stereo not given) | inactive | 6.25 | 3.1 | 3.69 | 1.6 | > 85 | > 95 | – | – | – | – |
